Results reported in ChEMBL document CHEMBL3351385, “Synthesis and preliminary mechanistic evaluation of 5-(p-tolyl)-1-(quinolin-2-yl)pyrazole-3-carboxylic acid amides with potent antiproliferative activity on human cancer cell lines” (Eur J Med Chem, 2014).

What was measured:
[1] = target: Ephrin type-B receptor 3 (Homo sapiens) (UniProt P54753); assay: Inhibition of EPHB3 (unknown origin) assessed as remaining enzyme activity at 10 uM by radioactive [33P]-ATP filter binding assay
Method in brief: (§1)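 A single 10 µM concentration was tested across a 140-kinase panel. Activity was measured by a radioactive 33P-ATP filter-binding assay run at the International Center for Kinase Profiling, University of Dundee.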

[2] = target: Homeodomain-interacting protein kinase 2 (Homo sapiens) (UniProt Q9H2X6); assay: Inhibition of HIPK2 (unknown origin) assessed as remaining enzyme activity at 10 uM by radioactive [33P]-ATP filter binding assay
[3] = target: Serine/threonine-protein kinase 26 (Homo sapiens) (UniProt Q9P289); assay: Inhibition of MST4 (unknown origin) assessed as remaining enzyme activity at 10 uM by radioactive [33P]-ATP filter binding assay
[4] = target: Serine/threonine-protein kinase Chk1 (Homo sapiens) (UniProt O14757); assay: Inhibition of CHK1 (unknown origin) assessed as remaining enzyme activity at 10 uM by radioactive [33P]-ATP filter binding assay; method in brief: as §1
Serine/threonine-protein kinase Chk1 (Homo sapiens), sequence (O14757 whole entry): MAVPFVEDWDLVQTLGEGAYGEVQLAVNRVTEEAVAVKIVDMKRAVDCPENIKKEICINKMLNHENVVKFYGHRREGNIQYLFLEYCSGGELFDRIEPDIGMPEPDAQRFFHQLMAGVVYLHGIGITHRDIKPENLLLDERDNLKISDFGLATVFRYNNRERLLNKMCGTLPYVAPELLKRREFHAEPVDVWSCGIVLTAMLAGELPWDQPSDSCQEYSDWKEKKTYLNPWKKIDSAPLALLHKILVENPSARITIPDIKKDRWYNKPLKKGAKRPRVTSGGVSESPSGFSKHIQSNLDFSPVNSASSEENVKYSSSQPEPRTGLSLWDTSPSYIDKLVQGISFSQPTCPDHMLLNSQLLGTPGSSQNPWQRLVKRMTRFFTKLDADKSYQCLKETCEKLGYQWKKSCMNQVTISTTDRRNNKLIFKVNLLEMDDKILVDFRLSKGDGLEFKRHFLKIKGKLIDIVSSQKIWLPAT

[5] = Induction of cell cycle arrest in human Mahlavu cells assessed as accumulation at G2/M phase at cytotoxic IC50 level after 48 hrs by propidium iodide staining based FACS method; format: functional
[6] = Cytotoxicity against human HuH7 cells after 72 hrs by SRB assay; format: functional, cell-based; conditions: Huh-7, 72 h
Method in brief: (§2)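 Cells kept in DMEM with 10% FCS and penicillin/streptomycin at 37°C, 5% CO2. 2000–3000 cells/well were seeded, and medium was refreshed the next day. DMSO solutions were added over 2.5–40 µM with matched DMSO-only controls for 72 h. Cells were then TCA-fixed, stained with 0.4% SRB in 1% acetic acid, solubilized in 10 mM Tris pH 8 and read at 515 nm. Data were normalized to DMSO wells and expressed as mean ±SD.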

[7] = target: Dual specificity tyrosine-phosphorylation-regulated kinase 1A (Homo sapiens) (UniProt Q13627); assay: Inhibition of DYRK1A (unknown origin) assessed as remaining enzyme activity at 10 uM by radioactive [33P]-ATP filter binding assay; method in brief: as §1
[8] = target: Serine/threonine-protein kinase ULK1 (Homo sapiens) (UniProt O75385); assay: Inhibition of ULK1 (unknown origin) assessed as remaining enzyme activity at 10 uM by radioactive [33P]-ATP filter binding assay
[9] = target: Myosin light chain kinase, smooth muscle (Homo sapiens) (UniProt Q15746); assay: Inhibition of smMLCK (unknown origin) assessed as remaining enzyme activity at 10 uM by radioactive [33P]-ATP filter binding assay
[10] = target: TGF-beta receptor type-1 (Homo sapiens) (UniProt P36897); assay: Inhibition of TGFBR1 (unknown origin) assessed as remaining enzyme activity at 10 uM by radioactive [33P]-ATP filter binding assay
TGF-beta receptor type-1 (Homo sapiens), sequence (P36897 whole entry): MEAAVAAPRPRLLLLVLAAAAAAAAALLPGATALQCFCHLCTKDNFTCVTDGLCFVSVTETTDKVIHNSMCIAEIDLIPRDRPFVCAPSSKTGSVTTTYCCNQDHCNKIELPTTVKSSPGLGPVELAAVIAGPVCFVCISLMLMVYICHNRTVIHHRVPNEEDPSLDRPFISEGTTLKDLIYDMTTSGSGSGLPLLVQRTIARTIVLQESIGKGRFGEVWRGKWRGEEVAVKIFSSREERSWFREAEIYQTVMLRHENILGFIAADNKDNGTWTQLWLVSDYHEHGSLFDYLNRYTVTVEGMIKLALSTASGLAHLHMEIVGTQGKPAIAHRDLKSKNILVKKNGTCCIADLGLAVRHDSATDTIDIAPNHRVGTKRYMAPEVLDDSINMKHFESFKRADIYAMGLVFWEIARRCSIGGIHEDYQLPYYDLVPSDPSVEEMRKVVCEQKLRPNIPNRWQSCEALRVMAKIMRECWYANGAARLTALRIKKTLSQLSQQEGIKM

[11] = target: High affinity nerve growth factor receptor (Homo sapiens) (UniProt P04629); assay: Inhibition of TrkA (unknown origin) assessed as remaining enzyme activity at 10 uM by radioactive [33P]-ATP filter binding assay
[12] = target: Insulin receptor (Homo sapiens) (UniProt P06213); assay: Inhibition of IR (unknown origin) assessed as remaining enzyme activity at 10 uM by radioactive [33P]-ATP filter binding assay
[13] = Cytotoxicity against human HCT116 cells after 72 hrs by SRB assay; format: functional, cell-based; conditions: HCT-116, 72 h; method in brief: as §2
[14] = target: Mitogen-activated protein kinase kinase kinase kinase 2 (Homo sapiens) (UniProt Q12851); assay: Inhibition of GCK (unknown origin) assessed as remaining enzyme activity at 10 uM by radioactive [33P]-ATP filter binding assay
[15] = target: Calcium/calmodulin-dependent protein kinase kinase 2 (Homo sapiens) (UniProt Q96RR4); assay: Inhibition of CAMKKB (unknown origin) assessed as remaining enzyme activity at 10 uM by radioactive [33P]-ATP filter binding assay; method in brief: as §1
[16] = target: Serine/threonine-protein kinase PAK 2 (Homo sapiens) (UniProt Q13177); assay: Inhibition of PAK2 (unknown origin) assessed as remaining enzyme activity at 10 uM by radioactive [33P]-ATP filter binding assay
Serine/threonine-protein kinase PAK 2 (Homo sapiens), sequence (Q13177 whole entry): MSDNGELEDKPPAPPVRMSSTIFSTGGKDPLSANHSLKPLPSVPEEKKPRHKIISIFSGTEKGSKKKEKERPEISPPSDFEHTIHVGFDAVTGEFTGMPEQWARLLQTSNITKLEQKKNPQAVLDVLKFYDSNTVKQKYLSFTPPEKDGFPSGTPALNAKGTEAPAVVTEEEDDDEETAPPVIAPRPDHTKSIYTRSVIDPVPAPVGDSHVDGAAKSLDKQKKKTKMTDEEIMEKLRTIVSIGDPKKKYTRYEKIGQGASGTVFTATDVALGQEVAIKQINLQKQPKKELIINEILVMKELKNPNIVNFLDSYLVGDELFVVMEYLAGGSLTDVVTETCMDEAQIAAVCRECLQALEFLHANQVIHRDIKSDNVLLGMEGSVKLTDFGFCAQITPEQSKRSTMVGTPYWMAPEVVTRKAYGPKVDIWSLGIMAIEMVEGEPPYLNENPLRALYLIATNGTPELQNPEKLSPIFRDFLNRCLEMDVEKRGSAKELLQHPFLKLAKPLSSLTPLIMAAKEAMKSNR

[17] = tested on: MCF7; assay: Cytotoxicity against human MCF7 cells after 72 hrs by SRB assay; format: functional, cell-based; conditions: MCF7, 72 h; method in brief: as §2
[18] = target: Tyrosine-protein kinase JAK2 (Homo sapiens) (UniProt O60674); assay: Inhibition of JAK2 (unknown origin) assessed as remaining enzyme activity at 10 uM by radioactive [33P]-ATP filter binding assay
Tyrosine-protein kinase JAK2 (Homo sapiens), sequence (O60674 whole entry): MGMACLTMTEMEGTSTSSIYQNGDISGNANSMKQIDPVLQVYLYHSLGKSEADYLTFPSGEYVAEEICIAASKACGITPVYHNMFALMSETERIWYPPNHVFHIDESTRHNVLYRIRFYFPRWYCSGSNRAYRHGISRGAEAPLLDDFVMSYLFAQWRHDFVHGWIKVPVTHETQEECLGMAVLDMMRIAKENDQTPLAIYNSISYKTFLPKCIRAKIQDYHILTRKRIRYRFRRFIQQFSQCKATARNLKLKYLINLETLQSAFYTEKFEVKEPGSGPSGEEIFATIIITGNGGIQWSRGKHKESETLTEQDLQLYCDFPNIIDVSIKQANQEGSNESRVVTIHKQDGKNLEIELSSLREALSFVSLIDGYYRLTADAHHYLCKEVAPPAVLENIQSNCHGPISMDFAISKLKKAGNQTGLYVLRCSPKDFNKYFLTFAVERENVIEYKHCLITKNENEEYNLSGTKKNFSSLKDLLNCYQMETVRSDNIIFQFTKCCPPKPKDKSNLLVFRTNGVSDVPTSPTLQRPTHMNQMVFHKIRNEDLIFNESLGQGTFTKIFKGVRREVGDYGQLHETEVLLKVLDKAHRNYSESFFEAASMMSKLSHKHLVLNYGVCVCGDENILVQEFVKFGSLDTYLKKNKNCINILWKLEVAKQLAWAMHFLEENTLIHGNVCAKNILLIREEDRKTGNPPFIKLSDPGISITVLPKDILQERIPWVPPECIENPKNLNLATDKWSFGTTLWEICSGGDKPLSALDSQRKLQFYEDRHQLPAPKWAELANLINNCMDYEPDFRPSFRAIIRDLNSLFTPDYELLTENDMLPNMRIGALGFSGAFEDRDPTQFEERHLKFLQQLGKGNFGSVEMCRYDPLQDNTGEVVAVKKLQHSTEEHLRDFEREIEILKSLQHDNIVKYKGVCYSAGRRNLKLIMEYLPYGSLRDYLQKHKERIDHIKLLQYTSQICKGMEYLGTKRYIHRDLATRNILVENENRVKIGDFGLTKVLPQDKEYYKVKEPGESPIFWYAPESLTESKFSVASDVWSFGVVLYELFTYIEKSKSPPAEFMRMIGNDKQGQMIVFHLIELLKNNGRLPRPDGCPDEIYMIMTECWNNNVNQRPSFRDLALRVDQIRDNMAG

[19] = target: Serine/threonine-protein kinase Chk2 (Homo sapiens) (UniProt O96017); assay: Inhibition of CHK2 (unknown origin) assessed as remaining enzyme activity at 10 uM by radioactive [33P]-ATP filter binding assay; method in brief: as §1
Serine/threonine-protein kinase Chk2 (Homo sapiens), sequence (O96017 whole entry): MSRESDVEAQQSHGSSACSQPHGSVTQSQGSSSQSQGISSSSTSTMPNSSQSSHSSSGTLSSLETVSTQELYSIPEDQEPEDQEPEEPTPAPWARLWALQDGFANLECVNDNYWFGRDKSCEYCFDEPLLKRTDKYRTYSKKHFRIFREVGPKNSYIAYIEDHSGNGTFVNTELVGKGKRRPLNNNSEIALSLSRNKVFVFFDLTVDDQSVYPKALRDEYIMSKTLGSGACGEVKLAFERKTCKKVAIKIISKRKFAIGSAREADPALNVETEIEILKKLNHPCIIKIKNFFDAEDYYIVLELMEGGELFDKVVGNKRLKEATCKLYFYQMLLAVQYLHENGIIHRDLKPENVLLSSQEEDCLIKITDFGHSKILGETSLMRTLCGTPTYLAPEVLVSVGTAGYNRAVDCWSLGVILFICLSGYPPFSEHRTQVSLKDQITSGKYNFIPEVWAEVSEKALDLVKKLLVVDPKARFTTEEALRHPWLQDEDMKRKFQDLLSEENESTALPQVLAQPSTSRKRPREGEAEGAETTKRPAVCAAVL

[20] = target: CDK9/cyclin T1 (Homo sapiens) (UniProt O60563+P50750); assay: Inhibition of CDK9/Cyclin-T1 (unknown origin) assessed as remaining enzyme activity at 10 uM by radioactive [33P]-ATP filter binding assay; format: protein-complex assay; method in brief: as §1
[21] = target: Serine/threonine-protein kinase Nek2 (Homo sapiens) (UniProt P51955); assay: Inhibition of NEK2A (unknown origin) assessed as remaining enzyme activity at 10 uM by radioactive [33P]-ATP filter binding assay
[22] = target: Serine/threonine-protein kinase WNK1 (Homo sapiens) (UniProt Q9H4A3); assay: Inhibition of WNK1 (unknown origin) assessed as remaining enzyme activity at 10 uM by radioactive [33P]-ATP filter binding assay
[23] = target: Ribosomal protein S6 kinase beta-1 (Homo sapiens) (UniProt P23443); assay: Inhibition of S6K1 (unknown origin) assessed as remaining enzyme activity at 10 uM by radioactive [33P]-ATP filter binding assay
[24] = target: Calcium/calmodulin-dependent protein kinase type 1 (Homo sapiens) (UniProt Q14012); assay: Inhibition of CAMK1 (unknown origin) assessed as remaining enzyme activity at 10 uM by radioactive [33P]-ATP filter binding assay; method in brief: as §1
[25] = target: Ribosomal protein S6 kinase alpha-3 (Homo sapiens) (UniProt P51812); assay: Inhibition of RSK2 (unknown origin) assessed as remaining enzyme activity at 10 uM by radioactive [33P]-ATP filter binding assay
Ribosomal protein S6 kinase alpha-3 (Homo sapiens), sequence (P51812 whole entry): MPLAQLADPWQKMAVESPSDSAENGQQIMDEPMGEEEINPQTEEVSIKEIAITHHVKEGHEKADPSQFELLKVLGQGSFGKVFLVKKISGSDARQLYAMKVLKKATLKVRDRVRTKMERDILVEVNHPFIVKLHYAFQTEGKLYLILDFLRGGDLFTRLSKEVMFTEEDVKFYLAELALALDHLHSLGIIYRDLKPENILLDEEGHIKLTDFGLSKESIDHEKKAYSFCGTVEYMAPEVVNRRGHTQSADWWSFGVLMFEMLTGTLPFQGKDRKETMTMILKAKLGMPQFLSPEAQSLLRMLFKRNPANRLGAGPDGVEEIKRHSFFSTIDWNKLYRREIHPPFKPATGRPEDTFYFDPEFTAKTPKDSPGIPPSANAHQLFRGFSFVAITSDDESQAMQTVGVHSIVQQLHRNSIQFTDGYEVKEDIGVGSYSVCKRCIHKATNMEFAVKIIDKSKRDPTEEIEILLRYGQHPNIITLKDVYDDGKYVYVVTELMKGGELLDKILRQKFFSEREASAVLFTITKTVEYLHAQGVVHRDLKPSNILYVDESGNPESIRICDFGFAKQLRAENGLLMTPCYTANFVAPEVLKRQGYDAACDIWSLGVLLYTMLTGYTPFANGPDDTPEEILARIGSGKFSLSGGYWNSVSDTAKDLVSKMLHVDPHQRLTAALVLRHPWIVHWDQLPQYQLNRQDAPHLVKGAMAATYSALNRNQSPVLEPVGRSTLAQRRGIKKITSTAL

[26] = target: Serine/threonine-protein kinase PAK 6 (Homo sapiens) (UniProt Q9NQU5); assay: Inhibition of PAK6 (unknown origin) assessed as remaining enzyme activity at 10 uM by radioactive [33P]-ATP filter binding assay
[27] = target: Tyrosine-protein kinase Yes (Homo sapiens) (UniProt P07947); assay: Inhibition of YES1 (unknown origin) assessed as remaining enzyme activity at 10 uM by radioactive [33P]-ATP filter binding assay
Tyrosine-protein kinase Yes (Homo sapiens), sequence (P07947 2-543 limits assumed): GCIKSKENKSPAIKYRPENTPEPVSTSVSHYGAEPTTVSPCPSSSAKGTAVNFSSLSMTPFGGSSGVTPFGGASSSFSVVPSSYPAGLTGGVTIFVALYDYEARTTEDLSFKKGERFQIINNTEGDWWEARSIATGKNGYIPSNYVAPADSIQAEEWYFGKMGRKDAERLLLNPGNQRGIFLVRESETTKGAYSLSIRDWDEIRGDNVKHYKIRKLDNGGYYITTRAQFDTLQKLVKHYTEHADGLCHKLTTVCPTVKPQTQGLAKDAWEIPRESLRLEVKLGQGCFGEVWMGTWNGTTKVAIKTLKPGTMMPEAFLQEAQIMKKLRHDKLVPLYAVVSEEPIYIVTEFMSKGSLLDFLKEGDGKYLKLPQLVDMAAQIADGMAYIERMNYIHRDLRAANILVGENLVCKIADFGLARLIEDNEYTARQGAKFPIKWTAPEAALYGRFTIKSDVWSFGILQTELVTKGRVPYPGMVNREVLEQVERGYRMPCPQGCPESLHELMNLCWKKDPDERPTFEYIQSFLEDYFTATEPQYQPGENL

[28] = target: Serine/threonine-protein kinase pim-2 (Homo sapiens) (UniProt Q9P1W9); assay: Inhibition of PIM2 (unknown origin) assessed as remaining enzyme activity at 10 uM by radioactive [33P]-ATP filter binding assay
Serine/threonine-protein kinase pim-2 (Homo sapiens), sequence (Q9P1W9 whole entry, looked up): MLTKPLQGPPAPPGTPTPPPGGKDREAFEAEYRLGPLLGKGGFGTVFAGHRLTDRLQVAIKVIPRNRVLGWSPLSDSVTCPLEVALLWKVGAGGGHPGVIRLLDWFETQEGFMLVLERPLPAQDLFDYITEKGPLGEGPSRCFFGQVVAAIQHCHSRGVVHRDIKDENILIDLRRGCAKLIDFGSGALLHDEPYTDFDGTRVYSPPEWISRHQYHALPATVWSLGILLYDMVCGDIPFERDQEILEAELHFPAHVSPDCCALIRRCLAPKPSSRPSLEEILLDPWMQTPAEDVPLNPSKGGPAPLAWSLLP

[29] = target: Mitogen-activated protein kinase 1 (Homo sapiens) (UniProt P28482); assay: Inhibition of ERK2 (unknown origin) assessed as remaining enzyme activity at 10 uM by radioactive [33P]-ATP filter binding assay; method in brief: as §1

Activity [1]: 109%
Activity [2]: 124%
Activity [3]: 110%
Activity [4]: 85%
Activity [7]: 68%
Activity [8]: 136%
Activity [9]: 103%
Activity [10]: 108%
Activity [11]: 96%
Activity [12]: 96%
Activity [14]: 112%
Activity [15]: 85%
Activity [16]: 109%
Activity [18]: 99%
Activity [19]: 94%
Activity [20]: 113%
Activity [21]: 90%
Activity [22]: 106%
Activity [23]: 88%
Activity [24]: 113%
Activity [25]: 86%
Activity [26]: 104%
Activity [27]: 108%
Activity [28]: 114%
Activity [29]: 115%
Structure (SMILES): Cc1ccc(-c2cc(C(=O)Nc3ccnc(Cl)c3)nn2-c2ccc3ccccc3n2)cc1
Activity [5]: 19.9%
IC50 [6]: 1.6 µM
IC50 [13]: 1.1 µM
IC50 [17]: 3.3 µM
